# Test results taken from ChEMBL document CHEMBL1121484, “Thrombin inhibitors. 2. Amide derivatives of N alpha-substituted L-arginine” (J Med Chem, 1980).
# Biological target: Prothrombin (Bos taurus, UniProt P00735)
# Experiment: Bovine thrombin concentration at which clotting time was prolonged 2x over the control.
# Assay type: functional
# Details: read-out: I50
# In short: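 Clotting assay at 25 °C. The read-out was the time from thrombin addition to clot formation.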
row,Compound,IC50 [µM]
1,CN(C)c1cccc2c(S(=O)(=O)NC(CCCN=C(N)N)C(=O)N3CCCCC3)cccc12 (configuration not stated),1
2,CCCCNC(=O)C(CCCN=C(N)N)NS(=O)(=O)c1cccc2c(N(C)C)cccc12 (configuration not stated),2.1
3,CC1CCN(C(=O)C(CCCN=C(N)N)NS(=O)(=O)c2ccc3c(c2)OCCCO3)CC1 (configuration not stated),8
4,CCOc1cccc2c(S(=O)(=O)NC(CCCNC(=N)N)C(=O)N3CCC(CC)CC3)cccc12 (configuration not stated),0.1
5,CC1CCN(C(=O)C(CCCN=C(N)N)NS(=O)(=O)c2cccc3c(N(C)C)cccc23)CC1 (configuration not stated),0.3
6,CC1CCN(C(=O)C(CCCN=C(N)N)NS(=O)(=O)c2ccc3c(c2)CCCC3)CC1 (configuration not stated),0.6
7,CCCCN(C)C(=O)C(CCCNC(=N)N)NS(=O)(=O)c1ccc2ccccc2c1 (configuration not stated),50
8,CCC1CCN(C(=O)C(CCCNC(=N)N)NS(=O)(=O)c2cc(OC)c3cc(OC)ccc3c2)CC1 (configuration not stated),0.1
9,CC1CN(C(=O)C(CCCN=C(N)N)NS(=O)(=O)c2cccc3c(N(C)C)cccc23)CC(C)O1 (configuration not stated),20
10,CCC1CCN(C(=O)C(CCCNC(=N)N)NS(=O)(=O)c2ccc3c(c2)CCCC3)CC1 (configuration not stated),0.7
11,CN(C)c1cccc2c(S(=O)(=O)NC(CCCNC(=N)N)C(=O)N3Cc4ccccc4C3)cccc12 (configuration not stated),0.67

# Other lines, results leading:
row,IC50 [µM],Compound
1,1,CCC1CCN(C(=O)C(CCCN=C(N)N)NS(=O)(=O)c2ccc3ccccc3c2)CC1 (configuration not stated)
2,1000,CCC1CCN(C(=O)C(CCCN=C(N)N)NS(=O)(=O)c2cccc3c(C(=O)O)cccc23)CC1 (configuration not stated)
3,20,CCC1CCN(C(=O)C(CCCN=C(N)N)NS(=O)(=O)c2ccc3ccc(=O)oc3c2)CC1 (configuration not stated)
4,0.4,CCC1CCN(C(=O)C(CCCN=C(N)N)NS(=O)(=O)c2ccc3ccccc3c2OC)CC1 (configuration not stated)
5,25,CCC1CCN(C(=O)C(CCCN=C(N)N)NS(=O)(=O)c2ccc3c(c2)OCCO3)CC1 (configuration not stated)
6,1.5,CCC1CCN(C(=O)C(CCCN=C(N)N)NS(=O)(=O)c2ccc3c(c2)C(=O)c2ccccc2C3=O)CC1 (configuration not stated)

# Biological target: Prothrombin (Bos taurus) (UniProt P00735)
# Experiment: Percentage of rate of hydrolysis in 4 hr incubation by thrombin
# Assay type: functional
# Details: not given
# In short: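 Test compounds at 1 mM in 0.1 M Tris-HCl, pH 8.0, were incubated with thrombin (100 units in a 1.0 mL reaction) at 37 °C for 4 h. Hydrolysis rate was followed titrimetrically with a pH-stat and automatic burette at 37 °C and pH 8.0.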
row,Hydrolysis [%],Compound
1,0,COCCNC(=O)C(CCCN=C(N)N)NS(=O)(=O)c1cccc2c(N(C)C)cccc12 (configuration not stated)
2,0,CCCCN(C)C(=O)C(CCCN=C(N)N)NS(=O)(=O)c1cccc2c(N(C)C)cccc12 (configuration not stated)
3,0,CN(C)c1cccc2c(S(=O)(=O)NC(CCCN=C(N)N)C(=O)N3CCCCC3)cccc12 (configuration not stated)
4,0,CCCCNC(=O)C(CCCN=C(N)N)NS(=O)(=O)c1cccc2c(N(C)C)cccc12 (configuration not stated)
5,0,CCC1CCN(C(=O)C(CCCN=C(N)N)NS(=O)(=O)c2cccc3c(N(C)C)cccc23)CC1 (configuration not stated)
